Screening results from PubChem BioAssay.
This excerpt belongs to a sample that is enriched for hits.
bCat KO growth = primary screen for growth suppressors in beta-catenin knockout HCT116 cells (colon tumor, human); HCT116 beta-catenin knockout viability, CellTiter-Glo, 60 h; stronger effect = lower value; viability, % at 10 µM; hit rate 1.5% among 140,000;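 active means viability at or under a set limit, the compound median less 4 SD, cut at about 6% in these data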;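 further: 0% = Hyamine 1622 control at 20 µM and 100% = untreated cell control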
H69AR inhibit = proliferation blockers of H69AR lung cancer cells, primary screen, cell-based, human, 86K library. H69AR lung tumor viability, ATP luminescence, 72 h; stronger effect = lower value. hit rate 6% among 85,000. viability, % at 10 µM;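 active means viability at or below 40%; inactive means viability above 40%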;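 further: multidrug resistant small cell line overexpressing MRP-1 efflux transporter; 100% = mean luminescence of untreated control wells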
Fibroblast inh = antiproliferative effect on LL 47 fibroblasts – human, LL 47 cells, CellTiter-Glo luminescence, primary screen. viability, % at 10 µM. LL 47 human lung fibroblast viability, ATP luminescence; stronger effect = lower value. AID 719, 2007. hit rate 1.1% among 85,000;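 active means viability at or below 50% in the single dose screen; inactive means viability above 50%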;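 further: compound exposure lasted 72 h before the ATP readout; 100% = median luminescence of untreated cell-only wells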
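Benchmarks: Cell-only wells, no compound | Test system: LL 47 human lung fibroblasts, passage 12 or lower | Input: 1,150 cells/well | Measured by: CellTiter-Glo luminescence measuring cellular ATP | Medium: IMEM, 15% FBS supplement | Schedule: Overnight attachment after seeding, then 72 h compound exposure at 37 °C | Doses: Compound addition at 0.1% DMSO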
HUVEC prolif 384 = inhibitors of HUVEC proliferation, primary screen, cell-based, 384-well; CellTiter-Glo luminescence, 72 h; stronger effect = lower value; viability, % at 10 µM (by protocol); hit rate 1.1% among 86,000;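 active means viability at or below 30%; inactive means viability above 30%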;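 further: 100% = median luminescence of DMSO-only cell control wells on each plate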
HCT116 PTEN-null = growth suppression of PTEN-null HCT116, primary screen, cell-based, CellTiter-Glo; HCT116 PTEN-null viability, 60 h; stronger effect = lower value; viability, % at 10 µM; hit rate 1.2% among 140,000; AID 827, 2007;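 active means viability at or below a set limit, 4 SD under the median of all tested compounds, cut at about 3.7% in these data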;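 further: PTEN knockout HCT116 line with beta catenin targeted HCT116 as companion control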
* = called active by the depositor.

Results for CC1CCCC(C)N1C(=O)CSc1nnc(-c2c[nH]c3ccccc23)o1 (configuration not stated) ?
bCat KO growth: 75.8; H69AR inhibit: 83.1; Fibroblast inh: 89.2; HUVEC prolif 384: 79.6; HCT116 PTEN-null: 84.1

How did CCc1ccc(NC(=O)CSc2nc3cc(C(=O)OC)ccc3c(=O)n2CC2CCCO2)cc1 (configuration not stated) do in these assays?
bCat KO growth: 48.4; H69AR inhibit: 3.5*; Fibroblast inh: 36.3*; HUVEC prolif 384: 48.4; HCT116 PTEN-null: 8.3

What do the screens show for `CCOC(=O)COc1ccc(S(=O)(=O)Nc2ccc(C)cc2)cc1`?
bCat KO growth: 97.3; H69AR inhibit: 93.8; Fibroblast inh: 15.8*; HUVEC prolif 384: 10.8*; HCT116 PTEN-null: 92.5

What do the screens show for `COc1ccc(-c2cc(C(=O)OCC(=O)Nc3cc(C)on3)c3ccccc3n2)cc1OC`?
bCat KO growth: 81.4; HCT116 PTEN-null: 91.6

Results for COc1ccc(OC)c(/C(O)=C/C(=O)C(=O)Nc2cc(C)cc(C)c2)c1 ?
bCat KO growth: 82.0; H69AR inhibit: 17.2*; Fibroblast inh: 92.3; HUVEC prolif 384: 113.2; HCT116 PTEN-null: 86.5

How did CC1=C(C(=O)OCc2ccc3c(c2)OCO3)C(c2ccccc2OCc2ccccc2)NC(=O)N1 (configuration not stated) do in these assays?
bCat KO growth: 59.7; H69AR inhibit: 77.3; Fibroblast inh: 96.0; HUVEC prolif 384: 86.3; HCT116 PTEN-null: 55.7

How did CCOc1ccc2nc(SCc3ccc(C(=O)OC)o3)[nH]c2c1 do in these assays?
bCat KO growth: 87.0; HCT116 PTEN-null: 82.8

Results for Cc1ccc(C)c(Oc2coc3cc(OCC(=O)Nc4ccccc4C(C)C)ccc3c2=O)c1 ?
bCat KO growth: 77.9; HCT116 PTEN-null: 61.2

What do the screens show for `CCOc1cc(C(=O)NCCCn2ccnc2)cc(OCC)c1OCC`?
bCat KO growth: 89.9; HCT116 PTEN-null: 92.5

How did CCC(C)(C)NC(=O)/C=C/c1cccs1 do in these assays?
bCat KO growth: 87.2; HCT116 PTEN-null: 93.2

What do the screens show for `CCC(C)NS(=O)(=O)c1ccc(S(=O)(=O)N2CC=C(c3ccc(F)cc3)CC2)cc1` (configuration not stated)?
bCat KO growth: 58.1; HCT116 PTEN-null: 64.0

Results for Cn1ccnc1SCC(=O)Nc1ccc2nc(SCC(=O)NC3CC3)sc2c1 ?
bCat KO growth: 86.0; H69AR inhibit: 37.0*; Fibroblast inh: 95.2; HUVEC prolif 384: 91.5; HCT116 PTEN-null: 102.9

Results for Cc1cc(C)c2oc(-c3ccc(Cl)c(NC(=O)c4ccc(C#N)cc4F)c3)nc2c1 ?
bCat KO growth: 55.5; H69AR inhibit: 21.6*; Fibroblast inh: 20.3*; HUVEC prolif 384: 57.0; HCT116 PTEN-null: 64.4

Results for CCOC(=O)c1c(CN2CCCCC2)n(C)c2cc(Br)c(OC)cc12 ?
bCat KO growth: 32.1; H69AR inhibit: 77.2; Fibroblast inh: 93.9; HUVEC prolif 384: 59.1; HCT116 PTEN-null: 46.7

Results for CC(C)Cc1ccc(/C=C/C(=O)NC2CC2)cc1 ?
bCat KO growth: 95.3; HCT116 PTEN-null: 97.1

What do the screens show for `CCOC(=O)N1CCC(NC(=O)c2ccc3c(c2)N(C)CCS3)CC1`?
bCat KO growth: 97.4; H69AR inhibit: 37.3*; Fibroblast inh: 94.2; HUVEC prolif 384: 84.1; HCT116 PTEN-null: 90.8

Results for COc1ccccc1NC(=O)c1nc[nH]c1C(=O)Nc1ccccc1OC ?
bCat KO growth: 83.4; H69AR inhibit: 39.4*; Fibroblast inh: 90.8; HUVEC prolif 384: 94.7; HCT116 PTEN-null: 81.6

How did N#CC(C#N)=c1ccc2c(c1)N1C3=C(CCCC3)CC3CCCCC31N=2 (configuration not stated) do in these assays?
bCat KO growth: 29.9; H69AR inhibit: 17.7*; Fibroblast inh: 62.2; HUVEC prolif 384: 68.4; HCT116 PTEN-null: 40.7

How did CCN1CCN(C2=C(Cl)C(=O)N(Cc3ccccc3)C2=O)CC1 do in these assays?
bCat KO growth: 76.9; H69AR inhibit: 47.4; Fibroblast inh: 95.0; HUVEC prolif 384: 93.5; HCT116 PTEN-null: 87.7

How did Cc1ccc(C2NC(=O)c3ccccc3N2)s1 (configuration not stated) do in these assays?
bCat KO growth: 16.0; H69AR inhibit: 31.6*; Fibroblast inh: 60.3; HUVEC prolif 384: 56.1; HCT116 PTEN-null: 20.6

How did O=C(Cn1nc(C(F)(F)F)cc1C1CC1)NCc1ccccc1F do in these assays?
bCat KO growth: 97.2; HCT116 PTEN-null: 101.2

What do the screens show for `O=S(=O)(c1ccc(S(=O)(=O)N2CCN(C/C=C/c3ccccc3)CC2)cc1)N1CCCC1`?
bCat KO growth: 65.3; H69AR inhibit: 35.6*; Fibroblast inh: 84.3; HUVEC prolif 384: 70.4; HCT116 PTEN-null: 89.0

Results for CCC(Cc1ccccc1)NC(=O)C1CCC(CNc2c(N3CCCC3)c(=O)c2=O)CC1 (configuration not stated) ?
bCat KO growth: 98.1; H69AR inhibit: 84.2; Fibroblast inh: 101.3; HUVEC prolif 384: 107.1; HCT116 PTEN-null: 91.9

What do the screens show for `COc1cc(/C=N/N=C(/N)c2nonc2N)cc(Br)c1OCc1cccc(C)c1`?
bCat KO growth: 73.9; H69AR inhibit: 73.8; Fibroblast inh: 80.8; HUVEC prolif 384: 29.6*; HCT116 PTEN-null: 74.8

How did CC(C)NS(=O)(=O)c1ccc(NC(=O)NC2CCCCC2)cc1 do in these assays?
bCat KO growth: 91.4; HCT116 PTEN-null: 96.8

How did COC(=O)C(C(=O)OC)C(C[N+](=O)[O-])c1ccc(OC)c(OC)c1 (configuration not stated) do in these assays?
bCat KO growth: 65.2; HCT116 PTEN-null: 83.5

How did N#Cc1sc2nc(N3CCCCC3)c3c(c2c1N)CCCC3 do in these assays?
bCat KO growth: 7.6; H69AR inhibit: 23.0*; Fibroblast inh: 90.7; HUVEC prolif 384: 7.4*; HCT116 PTEN-null: 13.0

What do the screens show for `CCC(=O)NC(=S)NNC(=O)c1ccc(OC)cc1`?
bCat KO growth: 38.0; HCT116 PTEN-null: 28.8

Results for CCOc1ccc(OCC)c(NC(=O)CCCN2C(=S)NC(C)(C)CC2C)c1 (configuration not stated) ?
bCat KO growth: 91.1; HCT116 PTEN-null: 88.5

Results for CC(NC(=O)CSc1nc2sc3c(c2c(=O)n1-c1ccccc1)CCCC3)c1ccccc1 (configuration not stated) ?
bCat KO growth: 71.4; H69AR inhibit: 1.9*; Fibroblast inh: 92.0; HUVEC prolif 384: 67.5; HCT116 PTEN-null: 69.5

What do the screens show for `O=C(CCSc1nc(-c2ccc3c(c2)OCO3)cc(C(F)(F)F)n1)NCc1ccco1`?
bCat KO growth: 86.7; H69AR inhibit: 33.0*; Fibroblast inh: 100.0; HUVEC prolif 384: 96.1; HCT116 PTEN-null: 58.0

What do the screens show for `Cc1ccccc1S(=O)(=O)NC1OC(=O)C(Cl)=C1Cl` (configuration not stated)?
bCat KO growth: 100.7; H69AR inhibit: 7.1*; Fibroblast inh: 95.9; HUVEC prolif 384: 100.2; HCT116 PTEN-null: 107.0

Results for CN(c1ccccc1)S(=O)(=O)c1cccc(C(=O)OCC(=O)NCc2ccc3c(c2)OCO3)c1 ?
bCat KO growth: 93.5; HCT116 PTEN-null: 97.9

Results for CCc1ccccc1N(C1=NCCCS1)S(=O)(=O)c1ccc(C(C)(C)C)cc1 ?
bCat KO growth: 67.7; HCT116 PTEN-null: 62.7

Results for CCCS(=O)(=O)c1nnnn1-c1cccc(OC)c1 ?
bCat KO growth: 1.4*; H69AR inhibit: 1.1*; Fibroblast inh: 11.9*; HUVEC prolif 384: 31.8; HCT116 PTEN-null: 1.3*

How did Cc1ccc(-c2nn(-c3ccccc3)cc2C=C2C(=O)CC(C)(C)CC2=O)cc1 do in these assays?
bCat KO growth: 19.5; HCT116 PTEN-null: 13.1
